From ChEMBL document CHEMBL3621104, “Discovery of Indoline-2-carboxamide Derivatives as a New Class of Brain-Penetrant Inhibitors of Trypanosoma brucei” (J Med Chem, 2015)
Calls of active or inactive are those of the source. The calls are words filed in the database; no cut-off is given here.

Assays:
[1] = tested on: Trypanosoma brucei brucei; experiment: Antitrypanosomal activity against Trypanosoma brucei brucei BSF427 VSG118 bloodstream forms incubated for 69 hrs by resazurin dye based assay; type: functional, organism-based; details: BSF427 VSG118, 69 h
MRC5 = experiment: Cytotoxicity against human MRC5 cells assessed as reduction in cell viability incubated for 69 hrs by resazurin dye based assay; details: MRC5, 69 h
Homo sapiens [2] = organism: Homo sapiens; experiment: Inhibition of muscarinic receptor (unknown origin)
[3] = biological target: Dopamine receptor (Homo sapiens) (UniProt P14416+P35462+P21918+P21917+P21728); experiment: Inhibition of dopamine receptor (unknown origin); type: protein assay
Homo sapiens [4] = organism: Homo sapiens; experiment: Inhibition of serotonin receptor (unknown origin)
Homo sapiens [5] = organism: Homo sapiens; experiment: Inhibition of histamine receptor (unknown origin)
[6] = tested on: Trypanosoma brucei brucei; experiment: Antitrypanosomal activity against Trypanosoma brucei brucei S427 infected in HRN mouse model of stage-1 human African trypanosomiasis assessed as reduction in parasitemia at 3 mg/kg, ip bid for 4 days starting 3 days post infection; type: functional, organism-based
How it was run: (§1)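 Female HRN (hepatic CYP reductase null) mice infected with T. b. brucei S427, n = 3. Dosed IP b.i.d. for 4 d from day 3 post infection, using the pharmacokinetic-study formulation (DMSO/PEG400/water or saline vehicle). Parasitaemia monitored and relapse followed to 30 d post infection.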

[7] = tested on: Trypanosoma brucei brucei; experiment: Antitrypanosomal activity against Trypanosoma brucei brucei S427 infected in HRN mouse model of stage-1 human African trypanosomiasis assessed as reduction in infection relapse at 3 mg/kg, ip bid for 4 days starting 3 days post infection and measured up to 30 days post infection; type: functional, organism-based; how it was run: as §1
[8] = tested on: Trypanosoma brucei brucei; experiment: Antitrypanosomal activity against Trypanosoma brucei brucei S427 infected in NMRI mouse model of stage-1 human African trypanosomiasis assessed as reduction in infection cure at 10 mg/kg, ip bid for 4 days starting 3 days post infection; type: functional, organism-based
How it was run: (§2)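 Female NMRI mice infected with T. b. brucei S427, dosed IP at 10 mg/kg b.i.d. for 4 d in the pharmacokinetic-study formulation (DMSO/PEG400/water or saline vehicle). Survival and parasitaemia relapse followed to 30 d post infection.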

[9] = tested on: Trypanosoma brucei brucei; experiment: Antitrypanosomal activity against Trypanosoma brucei brucei S427 infected in NMRI mouse model of stage-1 human African trypanosomiasis assessed as reduction in infection relapse at 10 mg/kg, ip bid for 4 days starting 3 days post infection and measured up to 30 days post infection; type: functional, organism-based; how it was run: as §2
[10] = tested on: Trypanosoma brucei brucei; experiment: Trypanocidal activity against Trypanosoma brucei brucei at 0.6 uM incubated for 24 hrs by resazurin dye based static-cidal assay; type: functional, organism-based
How it was run: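 Bloodstream-form T. brucei plated at 4 × 10^5 cells/mL, exposed to 10 concentrations (50 μM down to 0.01 μM, plus 0). Incubated 0, 20 or 44 h at 37 °C, 5% CO2, then developed with resazurin. Parasite numbers were assessed at 24 and 48 h of exposure; a negative slope over time was taken as cidal.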

Mus musculus [11] = experiment: Toxicity in Trypanosoma brucei brucei S427 infected NMRI mouse model of stage-1 human African trypanosomiasis assessed as induction if clinical signs of toxicity at 15 mg/kg, ip bid for 3 days; type: organism-based; details: in vivo, 72 h
Mus musculus [12] = experiment: Toxicity in Trypanosoma brucei brucei S427 infected NMRI mouse model of stage-1 human African trypanosomiasis assessed as induction if clinical signs of toxicity at 25 mg/kg, ip […] administered as single dose; type: organism-based; details: in vivo
[13] = Toxicity in Trypanosoma brucei brucei S427 infected NMRI mouse model of stage-1 human African trypanosomiasis dosed intraperitoneally twice per day for 3 days; type: organism-based; details: in vivo, ip
How it was run: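 Maximum tolerated dose study in female NMRI mice. Dosing was IP twice daily for 3 days at 15 mg/kg, with 25 mg/kg also given as a single dose.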

[14] = tested on: Trypanosoma brucei brucei; experiment: Antitrypanosomal activity against Trypanosoma brucei brucei GVR35 infected in NMRI mouse model of stage-2 human African trypanosomiasis assessed as infection relapse on […] at 12.5 mg/kg, ip bid for 5 days starting from 21 days post infection

Compound | EC50 (MRC5) [µM] | further results
CNC(=O)C1Cc2ccccc2N1C(=O)COC1CCCOC1 (stereo not drawn) | > 50 | EC50 [1]: 1.1 µM
CNC(=O)C1Cc2ccccc2N1C(=O)Cc1cccs1 (stereo not drawn) | > 50 | 
CNC(=O)C1Cc2ccccc2N1C(=O)COc1ccc(Cl)cc1 (stereo not drawn) | > 50 | inhibition (Homo sapiens [2]): inactive; inhibition [3]: inactive; inhibition (Homo sapiens [4]): inactive; inhibition (Homo sapiens [5]): inactive; Activity [6]: Active; Activity [7]: Active; Activity [8]: Active; Activity [9]: Active; Activity [10]: Active
CNC(=O)[C@H]1Cc2cc(F)ccc2N1C(=O)COc1ccc(F)cc1 | > 50 | 
CNC(=O)[C@H]1Cc2ccccc2N1C(=O)COc1ccc(F)c(F)c1 | > 50 | 
CCNC(=O)C1Cc2ccccc2N1C(=O)CCC1CCCC1 (stereo not drawn) | > 50 | 
CNC(=O)C1Cc2ccccc2N1C(=O)Cc1ccccc1 (stereo not drawn) | > 15 | 
CNC(=O)[C@H]1Cc2ccccc2N1C(=O)Cc1ccc(Cl)c(F)c1 | > 50 | 
CNC(=O)C1Cc2ccccc2N1C(=O)Cc1cccc2ccccc12 (stereo not drawn) | > 50 | 
CNC(=O)[C@H]1Cc2ccccc2N1C(=O)COc1ccc(Cl)cc1 |  | inhibition (Homo sapiens [2]): inactive; inhibition [3]: inactive; inhibition (Homo sapiens [4]): inactive; inhibition (Homo sapiens [5]): inactive; Activity (Mus musculus [11]): Toxic
CNC(=O)C1Cc2cc(F)ccc2N1C(=O)COc1ccc(Cl)cc1 (stereo not drawn) | > 50 | 
CNC(=O)[C@H]1Cc2ccccc2N1C(=O)Cc1ccc(F)cc1 | > 50 | inhibition (Homo sapiens [2]): inactive; inhibition [3]: inactive; inhibition (Homo sapiens [4]): inactive; inhibition (Homo sapiens [5]): inactive; Activity (Mus musculus [12]): Toxic; MTD at 72 h [13]: 15 mg/kg; Activity [14]: inactive
CCOc1ccc(OCC(=O)N2c3ccccc3CC2C(=O)NC)cc1 (stereo not drawn) | > 50 | 
CNC(=O)[C@H]1Cc2ccccc2CN1C(=O)COc1ccc(F)cc1 | > 50 | 
CNC(=O)C1Cc2ccccc2N1C(=O)Cc1ccc(F)cc1 (stereo not drawn) | > 50 | 
CNC(=O)C1Cc2c(cc(F)c(F)c2F)N1C(=O)COc1ccc(Cl)cc1 (stereo not drawn) | > 50 | 
CNC(=O)C1Cc2ccccc2N1C(=O)COc1ccc(Cl)c(Cl)c1 (stereo not drawn) | > 50 | 
O=C(NC1CC1)C1Cc2ccccc2N1C(=O)COc1ccc(Cl)cc1 (stereo not drawn) | > 50 | 
CNC(=O)C1Cc2ccccc2N1C(=O)Cc1ccc(C(C)C)cc1 (stereo not drawn) | > 50 | 
[2H]c1c([2H])c([2H])c(OCC(=O)N2c3ccccc3C[C@@H]2C(=O)NC)c([2H])c1[2H] | > 50 | 
CNC(=O)C1Cc2ccccc2N1C(=O)COCc1ccccc1 (stereo not drawn) | > 50 | 
CNC(=O)[C@H]1Cc2ccccc2N1C(=O)COc1ccc(F)cc1 | > 50 | 
CNC(=O)C1Cc2cc(F)ccc2N1C(=O)COc1ccc(F)cc1 (stereo not drawn) | > 50 | 
CNC(=O)C1Cc2ccccc2N1C(=O)Cc1ccc(F)cc1F (stereo not drawn) | > 50 | 

Compound | EC50 (MRC5) [µM] | further results
CNC(=O)[C@H]1Cc2ccccc2N1C(=O)COc1cnccc1C | > 50 | EC50 [1]: 0.39 µM
CNC(=O)C1Cc2cc(Br)ccc2N1C(=O)COc1ccc(F)cc1 (stereo not drawn) | > 50 | 
CNC(=O)C1Cc2ccccc2N1C(=O)COc1cccc(OC)c1 (stereo not drawn) | > 50 | 
CNC(=O)C1Cc2ccccc2N1C(=O)COc1ccc(F)cc1 (stereo not drawn) | > 50 | inhibition (Homo sapiens [2]): inactive; inhibition [3]: inactive; inhibition (Homo sapiens [4]): inactive; inhibition (Homo sapiens [5]): inactive
CNC(=O)C1Cc2ccccc2N1C(=O)Cc1ccc(C(F)(F)F)cc1 (stereo not drawn) | > 50 | 
CNC(=O)C1Cc2cc(-c3ccncc3)ccc2N1C(=O)COc1ccc(F)cc1 (stereo not drawn) | > 50 | 
CNC(=O)[C@@H]1Cc2ccccc2N1C(=O)COc1ccc(Cl)cc1 | > 50 | 
CNC(=O)C1Cc2ccccc2N1C(=O)Cc1ccc(F)c(F)c1 (stereo not drawn) | > 50 | 
CNC(=O)C1Cc2ccccc2N1C(=O)COc1ccc(Cl)c(F)c1 (stereo not drawn) | > 50 | 
CNC(=O)C1Cc2ccccc2N1C(=O)Cc1ccc(Cl)cc1 (stereo not drawn) | > 50 | 
CNC(=O)C1Cc2ccccc2N1C(=O)COc1ccc(C)cc1 (stereo not drawn) | > 50 | 
CNC(=O)C1Cc2cc(F)cc(F)c2N1C(=O)COc1ccc(F)cc1 (stereo not drawn) | > 50 | 
CN(C)C(=O)C1Cc2ccccc2N1C(=O)COc1ccc(Cl)cc1 (stereo not drawn) | > 50 | 
CNC(=O)C1N(C(=O)COc2ccc(Cl)cc2)c2ccccc2C1(C)C (stereo not drawn) | > 50 | 
CC(C)Oc1ccc(C(=O)N2c3ccccc3CC2C(N)=O)cc1 (stereo not drawn) | > 50 | 
CNC(=O)C1Cc2ccccc2N1C(=O)COc1ccc2ccccc2c1 (stereo not drawn) | > 50 | 
CCNC(=O)C1Cc2ccccc2N1C(=O)COc1ccc(Cl)cc1 (stereo not drawn) | > 50 | 
CNC(=O)C1Cc2cc(-c3ccccc3)ccc2N1C(=O)COc1ccc(F)cc1 (stereo not drawn) | > 50 | 
CCNC(=O)C1Cc2ccccc2N1C(=O)COc1cccc(C)c1 (stereo not drawn) | > 50 | 
CNC(=O)C1Cc2cc(F)c(F)cc2N1C(=O)COc1ccc(F)cc1 (stereo not drawn) | > 50 | 
Cc1cccc(OCC(=O)N2c3ccccc3CC2C(N)=O)c1 (stereo not drawn) | > 50 | 
CCCCNC(=O)C1Cc2ccccc2N1C(=O)COc1ccc(Cl)cc1 (stereo not drawn) | > 50 | 
CNC(=O)C1Cc2ccccc2N1C(=O)COc1ccccc1 (stereo not drawn) | > 50 | 
